Assay results from ChEMBL document CHEMBL1122233, “Antihypertensive 9-substituted 1-oxa-4,9-diazaspiro[5.5]undecan-3-ones” (J Med Chem, 1983).

What was measured:
Rattus norvegicus [1] = test: Percentage fall in systolic blood pressure after 4 hr at 25 mg/kg given perorally; type: functional, Artery; settings: route oral
Procedure, shortened: (§1)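 Male Okamoto-Aoki spontaneously hypertensive rats, trained, in groups of four matched for mean systolic pressure; five treated groups and one vehicle control run concurrently. Oral dosing in water (solution or suspension, 0.1 mL/10 g) on two consecutive mornings. On day 2, rats were restrained at 30.0 ± 1.0 °C and tail-cuff systolic pressure recorded at 1–4 h; percent fall versus control, 1-tail t test, p ≤ 0.05.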

Rattus norvegicus [2] = test: Percentage fall in systolic blood pressure after 1 hr at 6.25 mg/kg given perorally; type: functional, Artery; settings: route oral
Procedure, shortened: (§2)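 Male Okamoto-Aoki SHR, four per group, with a concurrent vehicle control group. Oral dosing in water (0.1 mL/10 g) on two consecutive mornings. After the day-2 dose, rats were restrained in a 30 °C chamber. Tail-cuff systolic pressure was taken at 1-4 h from four traces per rat. Result is % decrease versus control mean, by 1-tailed t test, p ≤ 0.05.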

Rattus norvegicus [3] = test: Percentage fall in systolic blood pressure after 4 hr at 6.25 mg/kg given perorally; type: functional, organism-based; parameters: dose 6.25 mg/kg; settings: Artery; procedure, shortened: as §1
Rattus norvegicus [4] = test: (§3) Percentage fall in systolic blood pressure after 1 hr at 25 mg/kg given perorally; type: functional, Artery; settings: route oral; procedure, shortened: as §1
Rattus norvegicus [5] = test: (§4) Percentage fall in systolic blood pressure after 3 hr at 25 mg/kg given perorally; type: functional, Artery; settings: route oral; procedure, shortened: as §1
Rattus norvegicus [6] = test: Percentage fall in systolic blood pressure after 2 hr at 25 mg/kg given perorally; type: functional, Artery; settings: route oral; procedure, shortened: as §1
Rattus norvegicus [7] = test: Percentage fall in systolic blood pressure after 2 hr at 6.25 mg/kg given perorally; type: functional, Artery; settings: route oral; procedure, shortened: as §1
Rattus norvegicus [8] = test: Percentage fall in systolic blood pressure after 3 hr at 6.25 mg/kg given perorally; type: functional, Artery; settings: route oral; procedure, shortened: as §1
Rattus norvegicus [9] = test: as §4; type: functional, organism-based; parameters: dose 25 mg/kg; settings: Artery; procedure, shortened: as §1
Rattus norvegicus [10] = test: as §3; type: functional, organism-based; parameters: dose 25 mg/kg; settings: Artery; procedure, shortened: as §1
Rattus norvegicus [11] = test: Percentage fall in systolic blood pressure after 4 hours at 6.25 mg/kg given perorally; type: functional, Artery; settings: route oral; procedure, shortened: as §2
Rattus norvegicus [12] = test: (§5) Percentage fall in systolic blood pressure after 2 hours at 12.5 mg/kg given perorally; type: functional, Artery; settings: route oral; procedure, shortened: as §2
[13] = biological target: T1, Adrenergic receptor alpha-1 (Rattus norvegicus, UniProt P15823+P23944+P43140); test: Affinity for alpha-1 adrenoceptor of rat cerebral cortex was determined by ligand binding using [3H]prazosin.; type: tissue-based
T1 sequence (P15823 whole entry): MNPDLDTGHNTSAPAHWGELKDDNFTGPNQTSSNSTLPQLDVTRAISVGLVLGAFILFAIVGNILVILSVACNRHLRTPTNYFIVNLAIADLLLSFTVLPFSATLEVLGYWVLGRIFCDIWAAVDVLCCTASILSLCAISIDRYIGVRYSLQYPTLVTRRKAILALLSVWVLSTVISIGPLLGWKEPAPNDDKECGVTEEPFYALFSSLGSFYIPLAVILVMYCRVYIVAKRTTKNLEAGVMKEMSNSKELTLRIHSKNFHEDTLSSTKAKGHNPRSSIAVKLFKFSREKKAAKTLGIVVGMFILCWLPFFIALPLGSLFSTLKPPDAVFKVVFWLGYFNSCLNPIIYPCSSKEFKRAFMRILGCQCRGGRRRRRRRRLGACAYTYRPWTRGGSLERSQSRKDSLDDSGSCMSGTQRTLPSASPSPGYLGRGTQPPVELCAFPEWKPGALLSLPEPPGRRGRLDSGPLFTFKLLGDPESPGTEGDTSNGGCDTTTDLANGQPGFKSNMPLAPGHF
T1 sequence (P23944 whole entry): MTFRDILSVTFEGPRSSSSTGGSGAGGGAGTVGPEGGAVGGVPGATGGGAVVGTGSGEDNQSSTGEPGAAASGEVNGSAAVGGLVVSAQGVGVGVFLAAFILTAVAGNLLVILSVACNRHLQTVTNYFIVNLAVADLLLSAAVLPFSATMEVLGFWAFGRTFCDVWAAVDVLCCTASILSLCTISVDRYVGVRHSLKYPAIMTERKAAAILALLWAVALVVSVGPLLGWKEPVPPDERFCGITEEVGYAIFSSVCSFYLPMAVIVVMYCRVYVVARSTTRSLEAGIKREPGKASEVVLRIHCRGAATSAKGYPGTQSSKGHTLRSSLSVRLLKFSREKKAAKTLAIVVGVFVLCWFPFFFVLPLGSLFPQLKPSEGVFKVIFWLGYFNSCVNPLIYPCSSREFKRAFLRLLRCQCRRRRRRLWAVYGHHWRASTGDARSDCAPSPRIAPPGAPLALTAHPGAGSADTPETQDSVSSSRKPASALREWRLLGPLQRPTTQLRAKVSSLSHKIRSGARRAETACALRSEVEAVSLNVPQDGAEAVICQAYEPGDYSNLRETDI
T1 sequence (P43140 whole entry): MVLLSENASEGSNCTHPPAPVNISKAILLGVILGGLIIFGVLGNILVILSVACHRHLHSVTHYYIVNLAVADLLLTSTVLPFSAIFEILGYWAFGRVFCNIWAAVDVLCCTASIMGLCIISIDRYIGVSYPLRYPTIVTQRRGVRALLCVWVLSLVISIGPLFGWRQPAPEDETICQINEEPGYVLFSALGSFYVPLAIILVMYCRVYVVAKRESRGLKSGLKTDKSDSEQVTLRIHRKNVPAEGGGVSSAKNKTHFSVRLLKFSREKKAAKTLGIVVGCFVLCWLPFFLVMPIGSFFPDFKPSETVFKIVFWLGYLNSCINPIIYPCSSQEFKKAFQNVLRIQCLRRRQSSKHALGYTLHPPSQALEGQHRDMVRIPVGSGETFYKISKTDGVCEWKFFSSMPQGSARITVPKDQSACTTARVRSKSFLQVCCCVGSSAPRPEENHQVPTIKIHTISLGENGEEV
Procedure, shortened: (§6)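 Washed rat cerebral cortex membranes (homogenised in 50 mM Tris-HCl pH 7.8, pelleted at 48000g, washed 3 times) at 2.5 mg/mL protein. […] Ice-cold buffer stop, then filtration. Nonspecific binding defined with 200 μmol norepinephrine. KI from IC50 by Cheng-Prusoff, given as negative log.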

Rattus norvegicus [14] = test: (§7) Percentage fall in systolic blood pressure after 4 hours at 12.5 mg/kg given perorally; type: functional, Artery; settings: route oral; procedure, shortened: as §2
Rattus norvegicus [15] = test: Percentage fall in systolic blood pressure after 3 hours at 50 mg/kg given perorally; type: functional, Artery; settings: route oral; procedure, shortened: as §2
Rattus norvegicus [16] = test: Percentage fall in systolic blood pressure after 1 hr at 12.5 mg/kg given perorally; type: functional, Artery; settings: route oral; procedure, shortened: as §2
Rattus norvegicus [17] = test: (§8) Percentage fall in systolic blood pressure after 3 hours at 12.5 mg/kg given perorally; type: functional, Artery; settings: route oral; procedure, shortened: as §2
Rattus norvegicus [18] = test: Percentage fall in systolic blood pressure after 3 hours at 6.25 mg/kg given perorally; type: functional, Artery; settings: route oral; procedure, shortened: as §2
Rattus norvegicus [19] = test: Percentage fall in systolic blood pressure after 2 hours at 50 mg/kg given perorally; type: functional, Artery; settings: route oral; procedure, shortened: as §2
Rattus norvegicus [20] = test: Percentage fall in systolic blood pressure after 1 hr at 50 mg/kg given perorally; type: functional, Artery; settings: route oral; procedure, shortened: as §2
[21] = biological target: T2, Adrenergic receptor alpha-2 (Rattus norvegicus, UniProt P22086+P19328+P22909); test: Affinity for alpha-2 adrenergic receptor of rat cerebral cortex was determined by ligand binding using [3H]yohimbine.; type: tissue-based; procedure, shortened: as §6
T2 sequence (P22086 whole entry): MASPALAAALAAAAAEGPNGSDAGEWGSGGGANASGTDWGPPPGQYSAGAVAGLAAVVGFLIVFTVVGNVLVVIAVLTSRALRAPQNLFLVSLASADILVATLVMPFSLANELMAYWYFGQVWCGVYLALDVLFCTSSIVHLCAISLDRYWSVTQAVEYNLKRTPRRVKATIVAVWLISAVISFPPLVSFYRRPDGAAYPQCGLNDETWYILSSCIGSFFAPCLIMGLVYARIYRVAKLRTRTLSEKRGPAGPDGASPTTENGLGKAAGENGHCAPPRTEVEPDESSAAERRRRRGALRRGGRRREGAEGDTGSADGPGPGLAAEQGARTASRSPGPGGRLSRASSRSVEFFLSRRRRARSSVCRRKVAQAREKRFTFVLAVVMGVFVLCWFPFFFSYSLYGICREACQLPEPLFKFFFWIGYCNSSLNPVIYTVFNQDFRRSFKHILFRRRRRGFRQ
T2 sequence (P19328 whole entry): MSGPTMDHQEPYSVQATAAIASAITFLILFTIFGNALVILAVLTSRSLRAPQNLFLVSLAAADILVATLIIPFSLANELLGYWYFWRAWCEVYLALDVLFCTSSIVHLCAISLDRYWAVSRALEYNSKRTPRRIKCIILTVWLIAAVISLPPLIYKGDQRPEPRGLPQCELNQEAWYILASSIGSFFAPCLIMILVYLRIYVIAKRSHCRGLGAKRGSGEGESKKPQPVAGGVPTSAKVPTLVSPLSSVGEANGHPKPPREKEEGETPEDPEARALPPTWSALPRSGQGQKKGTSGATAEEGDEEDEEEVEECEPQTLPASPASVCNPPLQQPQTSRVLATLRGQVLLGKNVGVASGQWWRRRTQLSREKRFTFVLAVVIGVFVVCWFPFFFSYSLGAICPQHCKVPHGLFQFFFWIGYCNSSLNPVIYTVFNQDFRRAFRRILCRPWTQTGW
T2 sequence (P22909 whole entry): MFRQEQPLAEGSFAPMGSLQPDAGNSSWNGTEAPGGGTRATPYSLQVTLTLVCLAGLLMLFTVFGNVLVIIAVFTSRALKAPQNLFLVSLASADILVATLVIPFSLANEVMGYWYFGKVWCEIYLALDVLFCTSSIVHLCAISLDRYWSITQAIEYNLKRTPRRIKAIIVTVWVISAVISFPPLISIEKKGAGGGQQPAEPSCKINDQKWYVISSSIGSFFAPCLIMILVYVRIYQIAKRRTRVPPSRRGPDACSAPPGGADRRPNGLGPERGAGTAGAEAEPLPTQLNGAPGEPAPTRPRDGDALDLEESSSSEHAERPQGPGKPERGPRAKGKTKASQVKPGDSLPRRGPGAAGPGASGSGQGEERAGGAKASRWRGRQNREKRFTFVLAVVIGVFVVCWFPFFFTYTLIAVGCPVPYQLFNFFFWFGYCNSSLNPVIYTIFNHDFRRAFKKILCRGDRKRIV

Rattus norvegicus [22] = test: Percentage fall in systolic blood pressure after 2 hours at 6.25 mg/kg given perorally; type: functional, Artery; settings: route oral; procedure, shortened: as §2
Rattus norvegicus [23] = test: Percentage fall in systolic blood pressure after 4 hours at 50 mg/kg given perorally; type: functional, Artery; settings: route oral; procedure, shortened: as §2
Rattus norvegicus [24] = test: Percentage fall in systolic blood pressure after 4 hours at 25 mg/kg given perorally; type: functional, Artery; settings: route oral; procedure, shortened: as §1
Rattus norvegicus [25] = test: Percentage fall in systolic blood pressure after 2 hours at 25 mg/kg given perorally; type: functional, organism-based; parameters: dose 25 mg/kg; settings: Artery; procedure, shortened: as §1
Rattus norvegicus [26] = test: Percentage fall in systolic blood pressure after 3 hours at 25 mg/kg given perorally; type: functional, Artery; settings: route oral; procedure, shortened: as §1
Rattus norvegicus [27] = test: as §8; type: functional, organism-based; parameters: dose 12.5 mg/kg; settings: Artery; procedure, shortened: as §2
Rattus norvegicus [28] = test: as §7; type: functional, organism-based; parameters: dose 12.5 mg/kg; settings: Artery; procedure, shortened: as §2
Rattus norvegicus [29] = test: as §5; type: functional, organism-based; parameters: dose 12.5 mg/kg; settings: Artery; procedure, shortened: as §2

## O=C1COC2(CCN(CC3COc4ccccc4O3)CC2)CN1 (stereo not drawn)
Rattus norvegicus [1]
  Decrease in SBP: 38%
Rattus norvegicus [2]
  Decrease in SBP: 38%
Rattus norvegicus [3]
  Decrease in SBP: Not significant
Rattus norvegicus [4]
  Decrease in SBP: 53%
Rattus norvegicus [5]
  Decrease in SBP: 40%
Rattus norvegicus [6]
  Decrease in SBP: 49%
Rattus norvegicus [7]
  Decrease in SBP: 36%
Rattus norvegicus [8]
  Decrease in SBP: 21%

## O=C1COC2(CCN(CC(O)C3COc4ccccc4O3)CC2)CN1c1ccccc1 (stereo not drawn)
Rattus norvegicus [1]
  Decrease in SBP: 16%
Rattus norvegicus [9]
  Decrease in SBP: Not significant
Rattus norvegicus [10]
  Decrease in SBP: Not significant
Rattus norvegicus [6]
  Decrease in SBP: 25%

## O=C1COC2(CCN(CCc3c[nH]c4ccccc34)CC2)CN1
Rattus norvegicus [11]
  Decrease in SBP: 19%
Rattus norvegicus [12]
  Decrease in SBP: 41%
Rattus norvegicus [2]
  Decrease in SBP: 28%
[13]
  -Log Ki: 7.41
Rattus norvegicus [14]
  Decrease in SBP: 26%
Rattus norvegicus [15]
  Decrease in SBP: 48%
Rattus norvegicus [16]
  Decrease in SBP: 39%
Rattus norvegicus [17]
  Decrease in SBP: 29%
Rattus norvegicus [18]
  Decrease in SBP: 20%
Rattus norvegicus [19]
  Decrease in SBP: 48%
Rattus norvegicus [20]
  Decrease in SBP: 53%
[21]
  -Log Ki: 6.2
Rattus norvegicus [22]
  Decrease in SBP: 30%
Rattus norvegicus [23]
  Decrease in SBP: 41%

## O=C1COC2(CCN(CCc3ccc(O)cc3)CC2)CN1
Rattus norvegicus [24]
  Decrease in SBP: 21%
Rattus norvegicus [25]
  Decrease in SBP: Not significant
Rattus norvegicus [4]
  Decrease in SBP: 13%
Rattus norvegicus [26]
  Decrease in SBP: 11%

## O=C1COC2(CCN(CCc3c[nH]c4ccccc34)CC2)CN1c1ccccc1
Rattus norvegicus [27]
  Decrease in SBP: Not significant
Rattus norvegicus [15]
  Decrease in SBP: 45%
Rattus norvegicus [16]
  Decrease in SBP: 19%
Rattus norvegicus [28]
  Decrease in SBP: Not significant
Rattus norvegicus [19]
  Decrease in SBP: 59%
Rattus norvegicus [29]
  Decrease in SBP: Not significant
Rattus norvegicus [20]
  Decrease in SBP: 45%
Rattus norvegicus [23]
  Decrease in SBP: 40%
